How the values were obtained:
RAW264.7 = assay: Cytotoxicity against mouse RAW264.7 cells assessed as reduction in cell viability at 5 uM incubated for 24 hrs by MTT assay; type: cell-based; details: raw264.7, 24 h
SMMC-7721 = assay: Cytotoxicity against human SMMC-7721 cells assessed as reduction in cell viability incubated for 24 hrs by MTT assay; type: functional, cell-based; details: SMMC-7721, 24 h
Outline: (§1)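 Cells kept at 37 °C in 5% CO₂. HepG2 grown in DMEM with 10% serum; HHL-5, LO2 and SMMC-7721 in 1640 medium with 10% serum. Seeded, grown 24 h, then exposed 24 h to 10, 5, 2.5, 1.25, 0.625 and 0.3125 µg/mL. MTT (5 mg/mL) added for 4 h at 37 °C; formazan dissolved in DMSO, OD read at 570 nm. IC50 averaged from three replicates.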

[1] = Cytotoxicity against human HHL-5 cells assessed as reduction in cell viability incubated for 24 hrs by MTT assay; type: cell-based; details: HHL-5, 24 h; outline: as §1
HepG2 = assay: Cytotoxicity against human HepG2 cells assessed as reduction in cell viability incubated for 24 hrs by MTT assay; type: functional, cell-based; details: HepG2, 24 h; outline: as §1
L02 = assay: Cytotoxicity against human L02 cells assessed as reduction in cell viability incubated for 24 hrs by MTT assay; type: cell-based; details: L02, 24 h; outline: as §1

SMILES | Activity (RAW264.7) | IC50 (SMMC-7721) [µM] | IC50 [1] [µM] | IC50 (HepG2) [µM] | IC50 (L02) [µM]
O=C1/C(=C/c2ccccc2F)CN(S(=O)(=O)c2ccc(Br)cc2)C/C1=C\c1ccccc1F | Non-Toxic | 5.2 | 14 | 13.7 | 16.2
CC(=O)Nc1ccc(S(=O)(=O)N2C/C(=C\c3ccccc3F)C(=O)/C(=C/c3ccccc3F)C2)cc1 | Non-Toxic |  | 13.6 | 5.2 | 
CC(=O)Nc1ccc(S(=O)(=O)N2C/C(=C\c3cccc(F)c3)C(=O)/C(=C/c3cccc(F)c3)C2)cc1 | Non-Toxic | 10.3 | 17 | 11.1 | 17.5
O=C1/C(=C/c2ccc(F)cc2)CN(S(=O)(=O)c2ccc(F)cc2)C/C1=C\c1ccc(F)cc1 | Non-Toxic | 14.7 | 11.7 | 8.1 | 14.8
O=C1/C(=C/c2ccc(F)cc2)CN(S(=O)(=O)c2ccc(Cl)cc2)C/C1=C\c1ccc(F)cc1 | Non-Toxic | 7 | 17.7 | 4.5 | 15.5
O=C1/C(=C/c2ccc(F)cc2)CN(S(=O)(=O)c2ccc(Br)cc2)C/C1=C\c1ccc(F)cc1 | Non-Toxic | 11.5 | 17.1 | 8 | 16.4
COc1cccc2c1C(=O)c1c(O)c3c(c(O)c1C2=O)C[C@@](O)(C(=O)CO)C[C@@H]3O[C@H]1C[C@H](N)[C@H](O)[C@H](C)O1 [DOXORUBICIN] |  |  | 12.2 | 1 | 13.8
Cc1ccc(S(=O)(=O)N2C/C(=C\c3ccc(F)cc3)C(=O)/C(=C/c3ccc(F)cc3)C2)cc1 | Non-Toxic | 5 | 6 | 4.5 | 14
N#Cc1ccc(S(=O)(=O)N2C/C(=C\c3ccc(F)cc3)C(=O)/C(=C/c3ccc(F)cc3)C2)cc1 | Non-Toxic | 15 | 14.6 | 9.8 | 14.7
O=C1/C(=C/c2cccc(F)c2)CN(S(=O)(=O)c2ccc(Cl)cc2)C/C1=C\c1cccc(F)c1 | Non-Toxic | 7.8 | 10.8 | 13.1 | 15.7
O=C1/C(=C/c2cccc(F)c2)CN(S(=O)(=O)c2ccc(C(F)(F)F)cc2)C/C1=C\c1cccc(F)c1 | Non-Toxic | 4.2 | 13.4 | 2.4 | 18
O=C1/C(=C/c2cccc(F)c2)CN(S(=O)(=O)c2ccccc2)C/C1=C\c1cccc(F)c1 | Non-Toxic | 12.9 | 17.1 | 3.4 | 16.2
O=C1/C(=C/c2cccc(F)c2)CN(S(=O)(=O)c2ccc(F)cc2)C/C1=C\c1cccc(F)c1 | Non-Toxic | 13.5 | 15.4 | 5 | 21.9
N#Cc1ccc(S(=O)(=O)N2C/C(=C\c3ccccc3F)C(=O)/C(=C/c3ccccc3F)C2)cc1 | Non-Toxic | 14.6 | 13.6 | 16.5 | 11
O=C1/C(=C/c2ccccc2F)CN(S(=O)(=O)c2ccc(F)cc2)C/C1=C\c1ccccc1F | Non-Toxic | 7.7 | 14.5 | 8 | 17.5
O=C1/C(=C/c2ccc(F)cc2)CN(S(=O)(=O)c2ccccc2)C/C1=C\c1ccc(F)cc1 | Non-Toxic | 9.1 | 7.7 | 18.8 | 18.8
O=C1/C(=C/c2cccc(F)c2)CN(S(=O)(=O)c2ccc(Br)cc2)C/C1=C\c1cccc(F)c1 | Non-Toxic | 11.7 | 16.5 | 7.7 | 15.8
O=C1/C(=C/c2ccccc2F)CN(S(=O)(=O)c2ccccc2)C/C1=C\c1ccccc1F | Non-Toxic | 5.7 | 27.2 | 15.9 | 17.6

Source: ChEMBL document CHEMBL4680257, “Discovery of novel NF-кB inhibitor based on scaffold hopping: 1,4,5,6,7,8-hexahydropyrido[4,3-d]pyrimidine” (Eur J Med Chem, 2020)
